Assay results: ChEMBL document CHEMBL1137201, “A virtual screening approach to finding novel and potent antagonists at the melanin-concentrating hormone 1 receptor” (J Med Chem, 2004)

Each molecule was assayed against T1, Melanin-concentrating hormone receptor 1 (Homo sapiens, UniProt Q99705) (assay: Inhibition of Melanin-concentrating hormone 1 receptor expressed in CHO cells).
T1 sequence (Q99705 whole entry): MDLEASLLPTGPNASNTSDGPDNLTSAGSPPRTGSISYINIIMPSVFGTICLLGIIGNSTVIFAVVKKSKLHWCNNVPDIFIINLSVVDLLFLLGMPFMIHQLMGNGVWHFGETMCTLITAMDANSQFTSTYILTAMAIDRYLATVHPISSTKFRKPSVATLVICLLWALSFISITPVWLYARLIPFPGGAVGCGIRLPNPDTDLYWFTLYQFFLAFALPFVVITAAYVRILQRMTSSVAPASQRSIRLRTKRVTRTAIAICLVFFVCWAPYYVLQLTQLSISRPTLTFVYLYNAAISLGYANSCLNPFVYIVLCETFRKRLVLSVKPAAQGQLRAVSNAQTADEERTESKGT
Assay type: cell-based
For `CCN1CCN(c2cc(C)c3cc(NC(=O)COc4cccc(C)c4)ccc3n2)CC1`, the IC50 was 6600 nM. `O=C(CNC(=O)OCc1ccccc1)NCC(CCCN1CCC(c2ccccc2)CC1)(c1ccccc1)c1ccccc1` showed an IC50 of 5 nM. With `O=C1c2cc(OCCC3CCN(Cc4ccc(C5=NCCN5)cc4)CC3)ccc2CCCN1Cc1ccccc1` the IC50 was 300 nM. `CCN1CCN(c2cc(C)c3cc(NC(=O)C(C)Oc4ccc(Cl)cc4Cl)ccc3n2)CC1` (stereo not given) gave an IC50 of 230 nM. With `CN(C)CC1CCc2cc(NC(=O)c3ccc(-c4ccc(F)cc4)cc3)ccc2C1` (stereo not given) the IC50 was 5.5 nM. Molecule `COc1ccc(CCC(=O)Nc2ccc3nc(N4CCN(C)CC4)cc(C)c3c2)cc1` has an IC50 of 250 nM. `Cc1cc(N2CCN(C)CC2)nc2ccc(NC(=O)C(C)Oc3ccc(Cl)cc3Cl)cc12` (stereo not given) showed an IC50 of 790 nM. With `CCN1CCN(c2cc(C)c3cc(NC(=O)CSc4ccncc4)ccc3n2)CC1` the IC50 was 8200 nM. `CCN1CCN(c2cc(C)c3cc(NC(=O)CCc4ccc(OC)cc4)ccc3n2)CC1` was tested, and the IC50 was 730 nM.

Each molecule was assayed against T1, Melanin-concentrating hormone receptor 1 (assay: Percent inhibition of Melanin-concentrating hormone 1 receptor expressed in CHO cells at 10 uM).
Assay type: cell-based
Method in brief: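 Same SPA radioligand binding setup: CHO MCH-1R membranes with 0.4 nM 125I-[Phe13,Tyr19]-MCH and WGA beads, 1 h at room temperature, 1 μM MCH for nonspecific binding. Compounds were screened at a single 10 μM concentration, and actives were retested in duplicate at 10 μM. Read-out is percent inhibition of specific binding.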
In the case of `Cc1cc(N2CCN(C)CC2)nc2ccc(NC(=O)CCC3CCCC3)cc12`, the inhibition is reported as 11.6%.

What follows are molecules tested against T1, Melanin-concentrating hormone receptor 1 (assay: (§1) Binding affinity for Melanin-concentrating hormone 1 receptor expressed in CHO cells).
Assay type: cell-based
Method in brief: (§2)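 Scintillation proximity binding: CHO membranes (5 μg) overexpressing MCH-1R with wheat germ agglutinin SPA beads and 0.4 nM 125I-[Phe13,Tyr19]-MCH, 1 h at room temperature. Nonspecific binding was taken with 1 μM MCH. Bound label was scintillation-counted. IC50 came from six-point semilog concentration–response curves.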
`CC[C@H](NC(=O)c1ccc(CC2CCN(Cc3ccc4c(c3)OCO4)CC2)cc1)c1ccc(C(=O)OC)cc1` gave a Ki of at most 1500 nM. `CC(=O)N[C@@H]1CCN(CCCCN(C(=O)Nc2ccc(F)c(Cl)c2)c2ccc(-c3cccc(C#N)c3)cc2)C1` was tested, and the Ki was under 100 nM. Molecule `COc1cc(N2CCN(C[C@H]3C[C@@H]3c3ccccc3)CC2)ccc1Br` has a Ki of under 1000 nM.

The molecules below were run against T1, Melanin-concentrating hormone receptor 1 (assay: as §1).
Assay type: cell-based
Method in brief: as §2
In the case of `O=C(CCCN1CCC(O)(c2ccc(Cl)cc2)CC1)c1ccc(Cl)cc1`, the Kb is reported as 9 nM. `CCCCN(CCCC)c1ccc(CNC[C@H]2CC[C@H](N(C)C(=O)c3cccc4ccccc34)CC2)cc1` gave a Kb of 284 nM.
